pIC50: −log10 of the molar value.

The test system of experiment [1] is HeLa. Description: Cytotoxicity against human HeLa cells after 96 h by WST1 colorimetric assay. In general terms: Tetrazolium dyes change colour on reduction, which living cells bring about.
The test system of experiment [2] is HeLa. Briefly: Cell cycle arrest in asynchronous human HeLa cells assessed as accumulation at G0/G1 phase at 10 uM after 24 hrs by flow cytometry. In kind it is functional. Put shortly:
(§1)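 Asynchronous HeLa cells grown 24 h, then treated 24 h at 10 or 50 µM. Cells were trypsinized, fixed in cold ethanol and permeabilized with 0.25% Triton X-100. They were stained with anti-H3P/Alexa 488 antibody, treated with RNase and stained with propidium iodide (10 µg/mL). Flow cytometry gave the percentage of cells in G0/G1, S and G2/M. Three independent runs; DMSO served as negative control.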
Background: A flow cytometer gives signals particle by particle.

For experiment [3], the system named is HeLa. Description: Cell cycle arrest in asynchronous human HeLa cells assessed as accumulation at S phase at 10 uM after 24 hrs by flow cytometry. In kind it is functional. An outline of the steps:
as §1

Experiment [4] has as its system HeLa. Description: Antiproliferative activity against human HeLa cells after 10 days by clonogenic assay. In kind it is functional, cell-based. As to conditions: 240 h. Put shortly:
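HeLa cells seeded at 100 cells/well, grown 24 h at 37 °C in 5% CO₂, then given medium with inhibitor at increasing concentrations (up to 100 µM) for 10 days. Colonies were fixed in 10% formaldehyde, stained with crystal violet and counted to get plating efficiency. IC50 was taken from the dose-response curve.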

The test system of experiment [5] is HeLa. Briefly: Cell cycle arrest in asynchronous human HeLa cells assessed as accumulation at G2/M phase at 10 uM after 24 hrs by flow cytometry. In kind it is functional. Put shortly:
as §1

Experiment [6] concerns the target T1, M-phase inducer phosphatase 2 (Homo sapiens, UniProt P30305).
T1 sequence (P30305 whole entry): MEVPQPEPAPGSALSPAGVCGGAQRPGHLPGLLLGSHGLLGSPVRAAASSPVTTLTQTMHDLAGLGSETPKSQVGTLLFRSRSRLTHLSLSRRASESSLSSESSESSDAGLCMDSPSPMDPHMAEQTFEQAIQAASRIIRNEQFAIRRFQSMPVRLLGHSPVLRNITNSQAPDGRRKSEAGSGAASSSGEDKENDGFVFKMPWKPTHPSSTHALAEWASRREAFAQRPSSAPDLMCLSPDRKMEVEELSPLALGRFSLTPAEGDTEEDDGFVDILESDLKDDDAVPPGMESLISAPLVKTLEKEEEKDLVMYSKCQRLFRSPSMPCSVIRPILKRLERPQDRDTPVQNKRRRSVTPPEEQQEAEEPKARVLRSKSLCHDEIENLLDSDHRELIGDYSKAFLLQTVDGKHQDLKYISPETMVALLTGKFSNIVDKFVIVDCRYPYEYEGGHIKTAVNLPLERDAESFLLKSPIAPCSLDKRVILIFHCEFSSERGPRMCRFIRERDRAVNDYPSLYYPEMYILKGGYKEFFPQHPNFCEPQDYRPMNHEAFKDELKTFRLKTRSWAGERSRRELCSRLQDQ
Description: Inhibition of human recombinant fused MBP-CDC25B3.

Experiment [7] deals with T1, M-phase inducer phosphatase 2. Briefly: Inhibition of human recombinant CDC25B.

On to `O=C1C(SCCO)=C(SCCO)C(=O)c2ccccc21`, for which the pIC50 (as a rule, the negative decadic logarithm of the IC50, by convention in mol/L) in experiment [1] is 4.97; in experiment [4], 5.07. Also, the Activity was 56% in experiment [2], 25% in experiment [3] and 19% in experiment [5].

Regarding `O=C1C(Br)=C(Br)C(=O)c2ncccc21`, the figures for the negative logarithm of the IC50 (pIC50) in experiment [1] and in experiment [6] were 4.67 and 5.28, respectively.

`O=C(CSC1=C(SCC(=O)OCc2ccccc2)C(=O)c2ccccc2C1=O)OCc1ccccc1`: the pIC50 in experiment [7] was 5.47.

Take `C[C@@]12CCCc3coc(c31)C(=O)c1cc3c(cc12)C(=O)C1=C(NCCS1(=O)=O)C3=O` [ADOCIAQUINONE B]: the pIC50 in experiment [7] was 7.15.

The values are drawn from ChEMBL document CHEMBL1144221, “Novel naphthoquinone and quinolinedione inhibitors of CDC25 phosphatase activity with antiproliferative properties” (Bioorg Med Chem, 2008).
